For one experiment, the system named is Dengue virus. The experiment in a line: Inhibition of Dengue virus NS2B-NS3 protease using Abz-NleKRRS-3-(NO2)Y as substrate at 50 uM preincubated for 15 mins measured every sec for 15 mins by fluorimetric analysis.
Another experiment deals with Prothrombin (Bos taurus) (UniProt P00735). The experiment in a line: Inhibition of bovine plasma thrombin using Boc-Val-Pro-Arg-AMC as substrate at 25 uM preincubated for 15 mins measured after 10 mins by fluorimetric assay. In short, it runs like this:
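Purchased bovine plasma thrombin at 10 nM final, preincubated 15 min with 25 μM inhibitor; reaction started with 50 μM substrate. Buffer 50 mM Tris-HCl pH 7.5, 150 mM NaCl, 0.05% Tween 20. Triplicate, averaged.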

In experiment [1] the test system is Escherichia coli. The experiment can be described thus: Inhibition of Escherichia coli MurA using PEP as substrate assessed as inorganic phosphate release at 25 uM preincubated for 10 mins measured after 60 mins […].
Experiment [2] concerns Escherichia coli. The experiment can be described thus: Inhibition of Escherichia coli MetAP at 10 uM after 15 mins by fluorescence analysis.

Drawing on ChEMBL document CHEMBL1955761, “Privileged scaffolds or promiscuous binders: a comparative study on rhodanines and related heterocycles in medicinal chemistry” (J Med Chem, 2012), this text covers inhibition for 45 compounds.

The source made the active and inactive calls.

One may read the inhibition as the share of the control response that was lost under treatment. For the compound `O=C1NC(=O)[C@H](Cc2c[nH]c3ccccc23)N1`, the inhibition result with Dengue virus, on Prothrombin (Bos taurus) and with Escherichia coli [1] was “inactive” in each case. For the same compound, the inhibition with Escherichia coli [2] was found to be 19%.
As for `O=C1NC(=O)/C(=C/c2ccc(O)cc2)S1`, the values for the inhibition in the experiment with Dengue virus and on Prothrombin (Bos taurus) were 32% and 34%, respectively. The inhibition entry in the experiment on Escherichia coli [1] and in the experiment on Escherichia coli [2] was “inactive” each time.
Turning to `COc1cccc(/C=C2\SC(=O)NC2=O)c1`, the inhibition with Dengue virus was 17%; against Prothrombin (Bos taurus) it was 11%; with Escherichia coli [1] it was 25%; in the experiment with Escherichia coli [2] it was 10%.
The like results for `O=C1NC(=S)N/C1=C\c1ccccn1` were, in that order, 47%, 38%, 13% and 95%.
In the same order, the values of `O=C1NC(=S)S/C1=C\c1ccc(O)cc1` are 47%, 34%, 24% and “inactive”.
Take `COc1ccccc1/C=C1\NC(=S)NC1=O`: the inhibition with Dengue virus came out at 28%; on Prothrombin (Bos taurus), 15%; in the experiment with Escherichia coli [1], 10%; with Escherichia coli [2], 18%.
The like results for `O=C1NC(=S)S/C1=C\c1ccc2ccccc2c1` were, in that order, 56%, 28%, 15% and 14%.
In the same order, the values of `COc1ccc(/C=C2\NC(=O)NC2=O)cc1` are 24%, 10%, “inactive” and 10%.
In the same order, the values of `O=C1NC(=S)NC1Cc1ccc(O)c(O)c1` (stereo not given) are 15%, “inactive”, 63% and 73%.
As to `O=C1NC(=S)S/C1=C\c1ccco1`, the inhibition came out at 52% in the experiment with Dengue virus, 25% against Prothrombin (Bos taurus) and 17% in the experiment on Escherichia coli [1]. In addition, the inhibition entry with Escherichia coli [2] is “inactive”.
`O=C1NC(=O)/C(=C/c2ccc(O)c(O)c2)S1`: the inhibition in the experiment on Dengue virus turned out to be 44%; on Prothrombin (Bos taurus), 37%; in the experiment with Escherichia coli [1] it was 78%; in the experiment on Escherichia coli [2], 90%.
For the compound `O=C1NC(=O)/C(=C/c2sccc2Cl)S1`, the inhibition in the experiment on Dengue virus was determined as 23%; against Prothrombin (Bos taurus), 11%; in the experiment with Escherichia coli [1] it was 12%. Besides, in the experiment on Escherichia coli [2], the inhibition result was “inactive”.
For `C/C(=C1/SC(=O)NC1=O)c1ccc2ccccc2c1`, the inhibition with Dengue virus is 30%; against Prothrombin (Bos taurus), 20%; in the experiment on Escherichia coli [2], 12%. For the same compound, the inhibition result in the experiment with Escherichia coli [1] is “inactive”.
Regarding `O=C1CNC(=S)N1`, the inhibition entry with Dengue virus, on Prothrombin (Bos taurus), in the experiment with Escherichia coli [1] and with Escherichia coli [2] was “inactive” in each case.
For the compound `O=C1NC(=O)/C(=C/C=C/c2ccco2)S1`, the inhibition result in the experiment on Dengue virus is “inactive”. For the same compound, the inhibition was 24% against Prothrombin (Bos taurus), 24% in the experiment with Escherichia coli [1] and 12% in the experiment on Escherichia coli [2].
In the case of `O=C1NC(=O)[C@H](Cc2ccccc2)N1`, the inhibition entry in the experiment on Dengue virus, at Prothrombin (Bos taurus) and in the experiment with Escherichia coli [1] was “inactive” each time. In the experiment with Escherichia coli [2], the inhibition is 22%.
Regarding `O=C1NC(=S)N/C1=C\c1sccc1Br`, the inhibition was 44% in the experiment with Dengue virus, 11% on Prothrombin (Bos taurus) and 31% in the experiment on Escherichia coli [1]. Also, in the experiment on Escherichia coli [2], the inhibition entry was “inactive”.
As for `O=C1NC(=S)N/C1=C\c1ccco1`, the inhibition was found to be 46% in the experiment with Dengue virus, 14% against Prothrombin (Bos taurus) and 22% in the experiment on Escherichia coli [1]. The inhibition entry in the experiment with Escherichia coli [2] was “inactive”.
As for `CC(C)C[C@@H]1NC(=S)NC1=O`, the inhibition result with Dengue virus, at Prothrombin (Bos taurus) and in the experiment on Escherichia coli [2] was “inactive” throughout. Also, the inhibition in the experiment on Escherichia coli [1] is 20%.
For the compound `O=C1NC(=S)N/C1=C\c1sccc1Cl`, the inhibition came to 46% in the experiment with Dengue virus, 19% against Prothrombin (Bos taurus) and 19% with Escherichia coli [1]. Also, the inhibition entry with Escherichia coli [2] is “inactive”.
For `Cn1cc(/C=C2\SC(=S)NC2=O)c2ccccc21`, the inhibition was 45% in the experiment with Dengue virus, 27% on Prothrombin (Bos taurus), 18% in the experiment on Escherichia coli [1] and 12% in the experiment with Escherichia coli [2].
In the same order, the values of `O=C1NC(=O)[C@@H](Cc2ccccc2)N1` are “inactive”, “inactive”, “inactive” and “inactive”.
Turning to `O=C1NC(=S)N/C1=C\c1ccccc1`, the inhibition in the experiment with Dengue virus stood at 35%; against Prothrombin (Bos taurus) it was 17%; in the experiment on Escherichia coli [2], 12%. Also, in the experiment with Escherichia coli [1], the inhibition result was “inactive”.
With `COc1ccc(/C=C2\NC(=S)NC2=O)cc1`, the inhibition in the experiment with Dengue virus is 50%; at Prothrombin (Bos taurus), 13%. In addition, the inhibition result with Escherichia coli [1] and in the experiment on Escherichia coli [2] was “inactive” in each case.
Consider `Nc1ccc(/C=C2\SC(=S)NC2=O)cc1`, for which the inhibition result with Dengue virus, with Escherichia coli [1] and in the experiment with Escherichia coli [2] was “inactive” each time. In addition, the inhibition against Prothrombin (Bos taurus) was 11%.
In the case of `O=C1NC(=O)/C(=C/c2ccccc2)S1`, the inhibition worked out at 25% in the experiment with Dengue virus and 15% at Prothrombin (Bos taurus). The inhibition result with Escherichia coli [1] and in the experiment with Escherichia coli [2] was “inactive” throughout.
For the compound `COc1ccc(/C=C2\NC(=S)NC2=O)cc1OC`, the inhibition with Dengue virus turned out to be 44%; on Prothrombin (Bos taurus), 20%; in the experiment on Escherichia coli [1] it was 18%; in the experiment with Escherichia coli [2], 11%.
For `CC(=O)N1C(=S)NC(=O)[C@@H]1CCCCN`, the inhibition entry in the experiment with Dengue virus, on Prothrombin (Bos taurus) and in the experiment with Escherichia coli [2] was “inactive” each time. Also, the inhibition in the experiment on Escherichia coli [1] turned out to be 12%.
`O=C1NC(=O)/C(=C/c2sccc2Cl)N1`: the inhibition entry in the experiment with Dengue virus, on Prothrombin (Bos taurus), in the experiment on Escherichia coli [1] and in the experiment with Escherichia coli [2] was “inactive” throughout.
In the case of `O=C1NC(=S)N/C1=C\c1cccs1`, the values for the inhibition in the experiment with Dengue virus and at Prothrombin (Bos taurus) were 48% and 16%, respectively. The inhibition entry in the experiment on Escherichia coli [1] and in the experiment with Escherichia coli [2] was “inactive” each time.
As for `O=C1NC(=S)N[C@H]1Cc1ccccc1`, the inhibition result in the experiment with Dengue virus and at Prothrombin (Bos taurus) was “inactive” each time. In addition, the results for the inhibition with Escherichia coli [1] and with Escherichia coli [2] were 17% and 12%, respectively.
Turning to `O=C1NC(=S)N/C1=C\c1ccc([N+](=O)[O-])cc1`, the inhibition in the experiment on Dengue virus worked out at 35%; at Prothrombin (Bos taurus), 19%; in the experiment with Escherichia coli [1], 15%; with Escherichia coli [2], 13%.
`O=C1NC(=O)/C(=C/c2ccccn2)S1`: the inhibition with Dengue virus is 15%; at Prothrombin (Bos taurus), 29%; in the experiment on Escherichia coli [2], 12%. In the experiment with Escherichia coli [1], the inhibition entry was “inactive”.
Consider `O=C1NC(=O)/C(=C/c2ccc(Cl)s2)S1`, for which the inhibition worked out at 11% in the experiment on Dengue virus, 29% against Prothrombin (Bos taurus) and 38% with Escherichia coli [1]. Also, in the experiment with Escherichia coli [2], the inhibition entry was “inactive”.
On to `COc1ccc(/C=C2\SC(=O)NC2=O)cc1OC`, for which the inhibition in the experiment on Dengue virus turned out to be 16%; on Prothrombin (Bos taurus), 23%; in the experiment with Escherichia coli [2], 13%. In addition, the inhibition entry with Escherichia coli [1] is “inactive”.
`CC(=O)N1C(=S)NC(=O)[C@@H]1Cc1ccccc1`: the inhibition result in the experiment on Dengue virus and on Prothrombin (Bos taurus) was “inactive” each time. For the same compound, the inhibition with Escherichia coli [1] was found to be 19%; in the experiment with Escherichia coli [2] it was 12%.
`Cn1cc(/C=C2\SC(=O)NC2=O)c2ccccc21`: the inhibition in the experiment on Dengue virus turned out to be 41%; against Prothrombin (Bos taurus), 25%. In addition, the inhibition result in the experiment on Escherichia coli [1] and with Escherichia coli [2] was “inactive” each time.
With `O=C1NC(=O)/C(=C/c2cccs2)N1`, the inhibition came to 16% in the experiment on Dengue virus and 22% against Prothrombin (Bos taurus). In addition, the inhibition entry with Escherichia coli [1] and in the experiment on Escherichia coli [2] was “inactive” throughout.
In the case of `O=C1NC(=O)/C(=C/c2ccc(Cl)cc2Cl)S1`, the results for the inhibition in the experiment with Dengue virus and against Prothrombin (Bos taurus) were 13% and 28%, respectively. In addition, the inhibition result in the experiment on Escherichia coli [1] and in the experiment on Escherichia coli [2] was “inactive” throughout.
With `COc1cc(/C=C2\SC(=O)NC2=O)ccc1O`, the inhibition was found to be 19% in the experiment with Dengue virus, 27% on Prothrombin (Bos taurus) and 100% with Escherichia coli [1]. The inhibition result in the experiment on Escherichia coli [2] is “inactive”.
Consider `O=C1NC(=O)/C(=C/c2ccc(O)cc2)N1`, for which the inhibition was 26% with Dengue virus and 14% against Prothrombin (Bos taurus). Besides, the inhibition entry in the experiment on Escherichia coli [1] and in the experiment with Escherichia coli [2] was “inactive” in each case.
In the experiment on Dengue virus, `O=C1NC(=O)/C(=C/c2ccc([N+](=O)[O-])cc2)N1` gave an inhibition of 26%. For the same compound, the inhibition result on Prothrombin (Bos taurus), in the experiment on Escherichia coli [1] and in the experiment on Escherichia coli [2] was “inactive” each time.
On to `COc1cccc(/C=C2\SC(=S)NC2=O)c1`, for which the values for the inhibition with Dengue virus, on Prothrombin (Bos taurus) and in the experiment on Escherichia coli [1] were 33%, 11% and 10%, respectively. Also, the inhibition entry in the experiment with Escherichia coli [2] was “inactive”.
The like results for `O=C1NC(=S)S/C1=C\c1ccc(Br)s1` were, in that order, 50%, 22%, 21% and “inactive”.
Take `O=C1NC(=S)SC1Cc1ccccc1` (stereo not given): the inhibition entry in the experiment on Dengue virus, at Prothrombin (Bos taurus) and in the experiment on Escherichia coli [2] was “inactive” in each case. Also, in the experiment with Escherichia coli [1], the inhibition was 11%.
